This is a sample that favours compounds with a hit; in the whole collection about 1.6% have one here.
SKN-1 block: suppressors of acrylamide-induced Pgst-4::GFP reporter in worms, primary screen, SKN-1 inhibitor project, whole organism, uHTS, GFP/RFP fluorescence ratio, strain VP596 | C. elegans VP596 Pgst-4::GFP/RFP ratio, 24 h | inhibition, % at 21.8 µM | 360,000 tested, 0.49% active | AID 624304, 2012;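 active means interference check ratio from 0.5 to 1.5 plus GFP to RFP signal ratio inhibition reaching or exceeding a fixed threshold, cut at about 30% in these data, passing the limit was not always enough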
Arrestin-AP2 inh: inhibitors of beta-arrestin/AP2 binding, primary screen, biochemical, GPCR trafficking, flow cytometry; beta-arrestin 1 C-terminal peptide binding to AP2 beta2-adaptin appendage (human); FITC-arrestin peptide / GST-AP2 beads; AP2 beta2 appendage carries R879A mutation; inhibition, % at 10 µM; 340,000 tested, 0.31% active; AID 504490, 2011;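 active means inhibition above a set limit, near 3 SD of compounds lacking own fluorescence, cut at about 54% in these data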;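 further: plate controls were DMSO wells for no effect and 5 µM unlabelled arrestin peptide for full effect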
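System: GST-AP2 R879A glutathione beads | Also added: FITC-arrestin peptide, 50 nM | Times: 12 min plus 1 h, RT | Signal: Bead flow cytometry, FITC channel | Buffer or medium: PBS with 0.05% Tween 20 and 0.1% BSA | Read-out basis: Percent drop in bead-associated FITC signal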
Tb MetRS inh: T. brucei MetRS inhibitors, primary screen, biochemical, luminescence; 360,000 tested, 0.4% active; AID 624268, 2012; purified T. brucei MetRS, ATP depletion, Kinase-Glo luminescence; methionyl-tRNA synthetase (Trypanosoma brucei brucei); inhibition, % at 11.9 µM;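 active means inhibition above a per-plate cutoff of the control wells' mean inhibition plus 3 SD, cut at about 5.5% in these data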;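 further: 0% = DMSO wells median and 100% = median of wells with control inhibitor compound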
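Measured by: Kinase-Glo luciferase luminescence reporting remaining unconsumed ATP. Material: purified T. brucei MetRS enzyme. Doses: 11.9 µM compound single dose, 0.9% DMSO. Medium: HEPES buffer containing pyrophosphatase, BSA, spermine, DTT. Times: 15 min preincubation, 2 h reaction, all 25 °C. Reagent: methionine, ATP and bulk E. coli tRNA.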
MT1-MMP act inh: blockers of MT1-MMP proenzyme processing, primary screen, HT1080 RFP-PRO-GFP cells, GFP/RFP fluorescence | Matrix metalloproteinase-14 (Homo sapiens), P50281 | GFP/RFP ratio fluorescence, overnight; percent of plate control window, DMSO zero | GFP/RFP ratio change, % at 20 µM | 360,000 tested, 0.061% active | AID 651647, 2012;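 active means GFP/RFP ratio change of at least 30% with cell ATP level not reduced by more than half and red fluorescence within 50% of control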
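Assay system – RFP-PRO-GFP reporter HT1080 cells · Compound dosing – single dose of 20 µM compound, 1% DMSO final · Incubation – overnight compound exposure at 37 °C · Measure – GFP/RFP fluorescence ratio · Benchmarks – DMSO wells and RFP-L50D-GFP cells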
Rin1 Abl inh: inhibitors of Rin1-Abl protein binding, primary screen, biochemical, TR-FRET; 360,000 tested, 0.4% active; AID 588664, 2011; Tyrosine-protein kinase ABL1 (Homo sapiens) + Ras and Rab interactor 1 (Homo sapiens), …; inhibition, % at 7.35 µM; in the data active means inhibition above about 5%, passing the limit was not always enough
Arr AP2 CP1: inhibitors of arrestin peptide binding to AP2, confirmation, biochemical, cherry pick 1, flow cytometry beads; 1,300 tested, 2% active; inhibition, % at 10 µM; shares compounds with Arrestin-AP2 inh; GST-AP2 beads, FITC arrestin peptide binding; GST-fused beta2-adaptin appendage, R879A mutant; AID 504908, 2011;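 active means inhibition above a set limit, roughly 3 SD of non-fluorescent compound noise, cut at about 38% in these data; inactive means inhibition at or below that limit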;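 further: loss of bead fluorescence from 50 nM FITC arrestin peptide bound to appendage; 0% = negative control wells and 100% = excess unlabelled arrestin peptide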
GST GSH counter: GST-fluorescein capture on glutathione beads, confirmation, artefact control for arrestin-AP2 inhibitor project, biochemical, cherry pick 1, flow cytometry | shares compounds with Arrestin-AP2 inh | GST-fluorescein binding to GSH beads, fluorescence, counter-screen | inhibition, % at 10 µM | 1,300 tested, 2% active | AID 588338, 2011;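 active means inhibition above 50%, about 3 SD of the inhibition seen with non-fluorescent compounds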;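 further: fluorescein maleimide labelled GST captured on 4 micron glutathione beads; higher means more loss of bead fluorescence from quenching or blocked binding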
An asterisk follows results filed as active; x = no result given.

SMILES	SKN-1 block	Arrestin-AP2 inh	Tb MetRS inh	MT1-MMP act inh	Rin1 Abl inh	Arr AP2 CP1	GST GSH counter
CC(=O)Oc1ccc(Cn2c(C)c(C(=O)NCCC#N)sc2=O)cc1	-2.4	x	0.3	4.2	-4.4	x	x
CC(C)(C)NS(=O)(=O)c1ccc(NC(=O)Cc2ccccc2[N+](=O)[O-])cc1	-0.6	11.8	-0.7	-3.4	-1.4	x	x
CN(Cc1ccccc1)C(=O)c1nc[nH]c1C(=O)N1CCc2ccccc2C1	-12.0	24.3	-0.2	-3.1	4.9	x	x
Cc1nc2ccccc2n1CCOc1ccccc1	-18.5	-0.3	-0.2	0.8	3.2	x	x
O=C(Nc1cccc2ncccc12)c1cccc(Br)c1	1.0	13.2	-1.6	-4.6	-0.5	x	x
NC(=O)NCC(c1ccccc1)C1CCCCC1 (stereo not given)	-8.9	61.4*	-0.7	-0.3	1.2	-6.7	-2.2
Cc1ccc(CN2C(=O)CCC2C(=O)NCCCN2CCOCC2)cc1 (stereo not given)	13.9	91.8*	-0.1	0.7	1.5	5.3	-1.0
O=C(NCCN1CCOCC1)C1CCC(=O)N1Cc1ccc(F)cc1 (stereo not given)	-13.6	-2.3	0.2	-1.2	0.0	-5.0	1.2
Cc1ccc(Cl)cc1N(CC(=O)NCc1ccc2c(c1)OCO2)S(C)(=O)=O	7.8	27.4	0.0	-6.6	0.3	x	x
CCN(CC(=O)Nc1ccc(NC(C)=O)cc1)C(=O)CCCc1c[nH]c2ccccc12	0.1	62.1*	-0.8	-3.9	1.7	-3.8	-5.4
O=C(N[C@@H]1CC[C@@H](CCNS(=O)(=O)c2ccc(Cl)cc2)O[C@@H]1CO)c1cccnc1	8.8	x	-0.6	-2.7	x	x	x
COc1ccc(N2CCCC2)c(NC(=O)c2ccc(Br)o2)c1	15.7	64.5*	-0.2	-8.9	-0.9	19.4	-5.6
Cc1ccccc1/C=N/Nc1ccc(Cl)nn1	94.8	60.2*	-1.1	-2.2	1.1	-13.9	-3.5
CC(/C=C\C=C\c1ccccc1)=N\NC(=O)c1cncc(Br)c1	-8.4	92.5*	-0.3	2.0	-3.9	4.5	7.5
O=C(NCc1ccccc1)c1nc(-c2c(F)cccc2F)oc1-c1ccccc1	4.4	x	-0.2	-4.1	x	x	x
O=C(COc1ccc(Br)cc1)NCc1cn2ccccc2n1	4.5	-6.8	0.8	3.7	-1.3	x	x
N/C(=N\OC(=O)c1cc(Cl)ccc1Cl)c1ccncc1	19.1	-4.2	-0.2	-4.5	0.7	x	x
COCCNc1nc2ccccc2nc1NS(=O)(=O)c1ccc(C)cc1C	0.8	104.7*	0.2	-4.0	-1.6	-7.6	-8.1
COC(=O)[C@]12CCCCC=C1N(Cc1ccc3c(c1)OCO3)C(=O)[C@H](CC(=O)NCCC(C)C)C2	15.0	x	-0.2	6.1	x	x	x
O=C(NC1=C(Nc2ccc(Cl)cc2)C(=O)c2ccccc2C1=O)c1ccccc1	13.7	16.8	0.5	11.7	-9.9	x	x
CCOC(=O)C1=CC[C@H]2c3c(c4ccc(OC)cc4n3C)C(=O)C1N2S(=O)(=O)c1ccc(C)cc1	13.4	58.3*	-0.4	-1.9	0.2	12.3	-3.7
